Measurements as given in ChEMBL document CHEMBL4837227, “Discovery and development of 2-aminobenzimidazoles as potent antimalarials” (Eur J Med Chem, 2021).
pIC50, pKd: −log10 of the molar value. ≈ marks a conversion by molar mass, not a printed value. Calls of active or inactive are those of the source. The rule behind the calls is not given here.

Experiments:
[1] = system: Plasmodium falciparum; assay: Antimalarial activity against Plasmodium falciparum 3D7 assessed as reduction in parasite growth measured after 72 hrs by Monash assay based fluorescence analysis; type: functional, organism-based; details: 3D7, 72 h
Method in brief: (§1)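 Asynchronous P. falciparum cultures were grown continuously in complete RPMI with 25 mM HEPES, 0.5% Albumax II, 0.37 mM hypoxanthine and 2.0 g/l bicarbonate. They were exposed to serially diluted compound for 72 h. Controls were DMSO (0.01%) and a reference positive control. Fluorescence was read after 2 h in the dark at room temperature. IC50 is mean SEM from technical duplicate or triplicate, at least three biological replicates.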

[2] = system: Plasmodium falciparum; assay: Antimalarial activity against artemisinin-resistant Plasmodium falciparum Cam3.II^C580Y expressing K13 mutant assessed as reduction in parasite growth measured after 72 hrs by Monash assay based fluorescence analysis; type: functional, organism-based
Method in brief: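 Asynchronous culture, 72 h compound exposure. Compounds prepared at […] (twice the top concentration) in complete RPMI (25 mM HEPES, 0.5% Albumax II, 0.37 mM hypoxanthine, sodium bicarbonate), then serially diluted. Fluorescence read after 2 h room-temperature dark incubation. Negative control 0.01% DMSO. IC50 as mean SEM, n ≥ 3 biological replicates, each in technical duplicate or triplicate.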

[3] = system: Plasmodium falciparum; assay: Antimalarial activity against artemisinin-sensitive Plasmodium falciparum Cam3.II^rev expressing wild type K13 assessed as reduction in parasite growth measured after 72 hrs by Monash assay based fluorescence analysis; type: functional, organism-based; method in brief: as §1
[4] = Selectivity index, ratio of IC50 for cytotoxicity against human HEK293 cells to antiplasmodial activity against Plasmodium falciparum 3D7; type: toxicity, cell-based; details: read-out: Ratio IC50
[5] = Kinetic solubility of the compound at pH 2 measured after 30 mins by nephelometry; type: physicochemical; details: buffer, read-out: Kinetic_solubility
Method in brief: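 Compound in DMSO was spiked into 0.01 M HCl (pH ~2.0) at a final DMSO of 1%. After 30 min, nephelometry gave a solubility range.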

[6] = Metabolic stability in mouse liver microsomes assessed as half-life at 1 uM measured for 60 mins in presence of NADPH regenerating system by LC-MS analysis; type: ADME, Microsome
Method in brief: (§2)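 Compound was incubated at 37 °C with liver microsomes at 0.4 mg/mL protein. The reaction was started with an NADPH-regenerating system and quenched at time points over 60 min with acetonitrile containing diazepam as internal standard. No-NADPH controls were quenched at 2, 30 and 60 min.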

[7] = Metabolic stability in human liver microsomes assessed as half-life at 1 uM measured for 60 mins in presence of NADPH regenerating system by LC-MS analysis; type: ADME, Microsome; method in brief: as §2
[8] = Metabolic stability in mouse liver microsomes assessed as intrinsic clearance at 1 uM measured per mg protein for 60 mins in presence of NADPH regenerating system by LC-MS analysis; type: ADME, Microsome; details: read-out: CLH; method in brief: as §2
[9] = Metabolic stability in human liver microsomes assessed as intrinsic clearance at 1 uM measured per mg protein after 60 mins in presence of NADPH regenerating system by LC-MS analysis; type: ADME, Microsome; details: read-out: CLH; method in brief: as §2
[10] = Kinetic solubility of the compound at pH 6.5 measured after 30 mins by nephelometry; details: buffer, read-out: Kinetic_solubility
[11] = system: HEK293; assay: Cytotoxicity against human HEK293 cells assessed as reduction in cell viability at 50 uM measured after 24 hrs by MTT assay; details: hek293, 24 h
[12] = system: Plasmodium falciparum 3D7; assay: (§3) Binding affinity to Plasmodium falciparum 3D7 AMA1 (104 to 438 residues) expressed in Escherichia coli BL21(DE3) by surface plasmon resonance assay
[13] = system: Plasmodium falciparum; assay: Antimalarial activity against synchronous ring stage of Plasmodium falciparum 3D7 assessed as parasite growth inhibition incubated for 72 hrs by Griffith assay based fluorescence analysis; type: functional, organism-based; details: 3D7, 72 h
Method in brief: (§4)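 22-point dose-response, 3 per log, final 40 µM top, 0.4% DMSO. 72 h at 37 °C under 90% N2/5% CO2/5% O2. DAPI stain, confocal imaging. IC50 from 4-parameter fit normalised to in-plate puromycin and DMSO controls.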

[14] = system: Plasmodium falciparum; assay: Antimalarial activity against synchronous ring stage of Plasmodium falciparum Dd2 assessed as parasite growth inhibition incubated for 72 hrs by Griffith assay based fluorescence analysis; type: functional, organism-based; details: Dd2, 72 h; method in brief: as §4
[15] = Selectivity index, ratio of IC50 for antimalarial activity against Plasmodium falciparum Dd2 to IC50 of antimalarial activity against Plasmodium falciparum 3D7; type: functional
[16] = system: Plasmodium falciparum; assay: Antiplasmodial activity against PfATP4 inhibitor SJ557733-resistant Plasmodium falciparum Dd2 assessed as reduction in parasite growth incubated for 72 hrs by Griffith assay based fluorescence analysis; type: functional, organism-based; details: Dd2, 72 h; method in brief: as §4
[17] = system: Plasmodium falciparum; assay: Selectivity index, ratio of IC50 for antimalarial activity against PfATP4 inhibitor SJ557733-resistant Plasmodium falciparum Dd2 to IC50 of antimalarial activity against Plasmodium falciparum Dd2; type: functional
[18] = as §3

Cc1cc(O)c(-n2c(N)nc3ccccc32)cc1C showed a pIC50 [1] of 8.19, a pIC50 [2] of 7.20 and a pIC50 [3] of 7.33. For the same compound, the selectivity ratio [4] was over 1000, the solubility kinetic at 0.5 h [5] was over 100 µg/mL and the half-life at 1 µM [6] was 0.383 h. It also gave a half-life at 1 µM [7] of 2.15 h, a microsomal CLint at 1 µM [8] of 76 µL/min/mg and a microsomal CLint at 1 µM [9] of 13 µL/min/mg. For the same compound, the solubility kinetic at 0.5 h [10] was 12.5 µg/mL (≈ 49.3 µM) and the Activity [11] was “Non-Toxic”.
With N#Cc1ccc(-n2c(N)nc3ccccc32)cc1 the pIC50 [1] was under 6.30 and the Activity [12] was “inactive”.
In the case of COc1ccc(-n2c(N)nc3ccccc32)c(O)c1, the pIC50 [1] was 7.37, the pIC50 [2] was 6.77 and the pIC50 [3] was 6.67. For the same compound, the selectivity ratio [4] was over 1000, the solubility kinetic at 0.5 h [5] was over 100 µg/mL and the half-life at 1 µM [6] was 0.1 h. For the same compound, the half-life at 1 µM [7] was 2.07 h, the microsomal CLint at 1 µM [8] was 271 µL/min/mg and the microsomal CLint at 1 µM [9] was 14 µL/min/mg. The solubility kinetic at 0.5 h [10] was 50 µg/mL (≈ 196 µM) and the Activity [11] was “Non-Toxic”.
For Nc1nc2ccccc2n1[C@H]1CCC[C@@H]1O, the pIC50 [1] was under 6.30.
With CCNc1nc2ccccc2n1-c1ccccc1O the pIC50 [1] was under 6.30.
In the case of Nc1ccccc1-n1c(S)nc2ccccc21, the pIC50 [1] was under 6.30.
In the case of Nc1nc2ccccc2n1-c1ccccc1F, the pIC50 [1] was under 6.30 and the Activity [12] was “inactive”.
For Nc1nc2ccccc2n1CCO, the pIC50 [1] was under 6.30.
Work on Nc1nc2ccccc2n1-c1cccc2cc[nH]c12 yielded a pIC50 [1] of under 6.30.
In the case of Cc1cc(C)c(O)c(-n2c(N)nc3ccccc32)c1, the pIC50 [1] was 7.64, the pIC50 [2] was 6.86 and the pIC50 [3] was 6.88. It also gave a selectivity ratio [4] of over 1000, a solubility kinetic at 0.5 h [5] of over 100 µg/mL and a half-life at 1 µM [6] of 0.0667 h. The half-life at 1 µM [7] was 2.88 h, the microsomal CLint at 1 µM [8] was 476 µL/min/mg and the microsomal CLint at 1 µM [9] was 10 µL/min/mg. For the same compound, the solubility kinetic at 0.5 h [10] was 12.5 µg/mL (≈ 49.3 µM) and the Activity [11] was “Non-Toxic”.
Compound Nc1nc2ccccc2n1-c1ccc2ccccc2c1O has a pIC50 [1] of 7.42, a pIC50 [2] of 6.94 and a pIC50 [3] of 6.98. The selectivity ratio [4] was over 1000 and the Activity [11] was “Non-Toxic”.
COc1ccc2nc3cc(Cl)ccc3c(Nc3cc(CN4CCCC4)c(O)c(CN4CCCC4)c3)c2n1 [PYRONARIDINE] showed a pIC50 [13] of 8.13, a pIC50 [14] of 8.08 and a Ratio IC50 [15] of 1.1.
For Cc1ccc(-n2c(N)nc3ccccc32)cc1, the pIC50 [1] was under 6.30 and the Activity [12] was “inactive”.
In the case of Nc1nc2ccccc2n1-c1ccccc1O, the pIC50 [1] was 7.11, the pIC50 [13] was 7.65 and the pIC50 [14] was 7.01. It also gave a Ratio IC50 [15] of 4.4, a pIC50 [2] of 6.58 and a pIC50 [3] of 6.46. For the same compound, the pIC50 [16] was 7.34, the Ratio IC50 [17] was 0.5 and the selectivity ratio [4] was over 1000. For the same compound, the solubility kinetic at 0.5 h [5] was over 100 µg/mL, the half-life at 1 µM [6] was 1.3 h and the half-life at 1 µM [7] was over 4.25 h. For the same compound, the microsomal CLint at 1 µM [8] was 22 µL/min/mg, the microsomal CLint at 1 µM [9] was under 7 µL/min/mg and the Activity [12] was “inactive”. The solubility kinetic at 0.5 h [10] was over 100 µg/mL and the Activity [11] was “Non-Toxic”.
Compound COc1cccc(-n2c(N)nc3ccccc32)c1O has a pIC50 [1] of 7.26.
In the case of Nc1nc2ccccc2n1-c1cccc(O)c1, the pIC50 [1] was under 6.30 and the Activity [12] was “inactive”.
Cc1cccc(-n2c(N)nc3ccccc32)c1O gave a pIC50 [1] of 7.21.
Nc1ccccc1-n1c(O)nc2ccccc21 showed a pIC50 [1] of under 6.30.
Nc1nc2ccccc2n1-c1ccncc1O gave a pIC50 [1] of under 6.30.
Compound Oc1ccccc1-n1cnc2ccccc21 has a pIC50 [1] of under 6.30.
Compound Oc1cccc(-c2nc3ccccc3[nH]2)c1 has a pKd [18] of 3.10.
Compound CCCNc1nc2ccccc2n1-c1ccccc1O has a pIC50 [1] of under 6.30.
Nc1nc2ccccc2n1[C@H]1CCCC[C@@H]1O showed a pIC50 [1] of under 6.30.
For Cc1cccc(O)c1-n1c(N)nc2ccccc21, the pIC50 [1] was 6.87.
In the case of COc1cccc(O)c1-n1c(N)nc2ccccc21, the pIC50 [1] was 6.74.
In the case of Nc1nn(-c2ccccc2O)c2ccccc12, the pIC50 [1] was under 6.30.
With N#Cc1cc(NC(=O)[C@H]2c3ccccc3C(=O)N(CC(F)(F)F)[C@@H]2c2cccnc2)ccc1F [SJ-733] the pIC50 [14] was 7.23, the pIC50 [16] was under 5.10 and the Ratio IC50 [17] was over 135.
Work on Oc1ccccc1-n1c(NCc2ccccc2)nc2ccccc21 yielded a pIC50 [1] of under 6.30.
Nc1cccc(-c2nc3ccccc3[nH]2)c1 showed a pKd [18] of 3.30.
With Nc1nc2ccccc2n1-c1ccccc1CO the pIC50 [1] was under 6.30 and the Activity [12] was “inactive”.
Compound Oc1ccccc1-n1c(NCC2CCCCC2)nc2ccccc21 has a pIC50 [1] of 6.65.
With Nc1nc2ccccc2n1-c1cccc2ccoc12 the pIC50 [1] was under 6.30.
COc1ccc(O)c(-n2c(N)nc3ccccc32)c1 gave a pIC50 [1] of under 6.30.
